Activity calls are given as the source filed them. No cut-off for these calls is given here.
Legend:
[1] = tested on: Bel-7402; assay: Cytotoxicity against human Bel7402 cells by MTT assay; type: functional, cell-based
How it was run: (§1)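 MTT assay on five human tumour lines: HT-29 colon carcinoma, HCT-8 ileocecal adenocarcinoma, Bel-7402 hepatoma, A549 non-small cell lung carcinoma and MCF-7 breast carcinoma.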

[2] = tested on: MCF7; assay: Cytotoxicity against human MCF7 cells by MTT assay; type: functional, cell-based; how it was run: as §1
[3] = tested on: HCT-8; assay: Cytotoxicity against human HCT8 cells by MTT assay; type: functional, cell-based; how it was run: as §1
[4] = tested on: A549; assay: Cytotoxicity against human A549 cells by MTT assay; type: functional, cell-based; how it was run: as §1
[5] = tested on: HT-29; assay: Cytotoxicity against human HT-29 cells by MTT assay; type: functional, cell-based; how it was run: as §1
[6] = tested on: HT-29; assay: Decrease in topoisomerase 1 expression in human HT-29 cells at 20 uM after 24 hrs relative to control; type: functional, cell-based
How it was run: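 TOPO I protein level in HT-29 cells was probed after 24 h incubation by the common protocols with a commercial TOPO I antibody. Levels were compared with a control group.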

[7] = tested on: HT-29; assay: Cell cycle arrest in human HT-29 cells assessed as accumulation of Sub-G1 phase at 20 uM after 24 hrs by flow cytometry relative to control; type: functional
How it was run: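 HT-29 cells were exposed for 24 h. Apoptosis was scored by flow cytometry as the percentage of cells in the Sub-G1 phase, compared against an untreated control group.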

[8] = target: T1, DNA topoisomerase 1 (Homo sapiens) (UniProt P11387); assay: Inhibition of topoisomerase 1 assessed as conversion of supercoiled DNA to open circular DNA at 100 uM
T1 sequence (whole entry): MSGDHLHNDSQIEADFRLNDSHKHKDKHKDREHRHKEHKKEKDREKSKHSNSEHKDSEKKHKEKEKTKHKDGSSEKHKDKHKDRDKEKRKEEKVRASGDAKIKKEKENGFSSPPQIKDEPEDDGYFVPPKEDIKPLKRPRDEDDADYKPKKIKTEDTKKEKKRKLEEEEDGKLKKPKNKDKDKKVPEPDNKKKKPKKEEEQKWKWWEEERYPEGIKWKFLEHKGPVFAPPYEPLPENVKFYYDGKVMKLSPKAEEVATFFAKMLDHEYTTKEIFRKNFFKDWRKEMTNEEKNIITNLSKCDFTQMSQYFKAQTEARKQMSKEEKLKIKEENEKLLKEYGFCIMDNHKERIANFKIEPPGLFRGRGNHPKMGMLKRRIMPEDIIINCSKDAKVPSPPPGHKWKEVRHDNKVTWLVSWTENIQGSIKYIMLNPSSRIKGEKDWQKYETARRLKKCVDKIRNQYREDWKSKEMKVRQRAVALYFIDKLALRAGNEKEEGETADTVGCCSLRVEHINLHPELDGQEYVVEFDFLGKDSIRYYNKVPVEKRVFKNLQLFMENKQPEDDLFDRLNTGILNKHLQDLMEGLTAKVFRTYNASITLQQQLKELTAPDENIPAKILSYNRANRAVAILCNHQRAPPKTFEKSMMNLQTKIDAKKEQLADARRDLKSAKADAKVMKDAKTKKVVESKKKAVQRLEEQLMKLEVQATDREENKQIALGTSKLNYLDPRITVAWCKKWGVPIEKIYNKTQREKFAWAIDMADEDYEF
How it was run: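 A commercial TOPO I drug screening kit was used with a supercoiled plasmid DNA substrate. Activity was read as conversion of supercoiled DNA (Form I) to open circular DNA, with camptothecin as reference inhibitor.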

## CC(NC(=O)Cn1c2ccccc2c2c3c(c4c5ccccc5[nH]c4c21)C(=O)N(C)C3=O)C(=O)N1CCOCC1 (configuration not stated)
[1]
  IC50: > 10 µM
[2]
  IC50: > 10 µM
[3]
  IC50: > 10 µM
[4]
  IC50: > 10 µM
[5]
  IC50: > 10 µM

## COC(=O)C(NC(=O)Cn1c2ccccc2c2c3c(c4c5ccccc5[nH]c4c21)C(=O)N(C)C3=O)C(C)C (configuration not stated)
[1]
  IC50: > 10 µM
[2]
  IC50: > 10 µM
[3]
  IC50: > 10 µM
[4]
  IC50: > 10 µM
[5]
  IC50: > 10 µM

## COC(=O)C(CC(C)C)NC(=O)Cn1c2ccccc2c2c3c(c4c5ccccc5[nH]c4c21)C(=O)N(C)C3=O (configuration not stated)
[1]
  IC50: > 10 µM
[2]
  IC50: > 10 µM
[3]
  IC50: > 10 µM
[4]
  IC50: > 10 µM
[5]
  IC50: > 10 µM

## CC(C)CC(NC(=O)Cn1c2ccccc2c2c3c(c4c5ccccc5[nH]c4c21)C(=O)N(C)C3=O)C(=O)O (configuration not stated)
[1]
  IC50: > 10 µM
[2]
  IC50: > 10 µM
[3]
  IC50: > 10 µM
[4]
  IC50: > 10 µM
[5]
  IC50: > 10 µM

## CN1C(=O)c2c(c3c4ccccc4n(CC(=O)NCC(=O)O)c3c3[nH]c4ccccc4c23)C1=O
[1]
  IC50: > 10 µM
[2]
  IC50: > 10 µM
[3]
  IC50: > 10 µM
[4]
  IC50: > 10 µM
[5]
  IC50: > 10 µM

## CC(C)C(NC(=O)Cn1c2ccccc2c2c3c(c4c5ccccc5[nH]c4c21)C(=O)N(C)C3=O)C(=O)N1CCOCC1 (configuration not stated)
[6]
  Activity: Active
[1]
  IC50: > 10 µM
[7]
  Activity: 2.49%
[2]
  IC50: > 10 µM
[3]
  IC50: > 10 µM
[4]
  IC50: 5.11 µM
[5]
  IC50: 2.66 µM
[8]
  Activity: Active

## CCN1CCN(C(=O)C(CC(C)C)NC(=O)Cn2c3ccccc3c3c4c(c5c6ccccc6[nH]c5c32)C(=O)N(C)C4=O)CC1 (configuration not stated)
[6]
  Activity: Active
[1]
  IC50: > 10 µM
[7]
  Activity: 8.86%
[2]
  IC50: 2.44 µM
[3]
  IC50: > 10 µM
[4]
  IC50: 7.94 µM
[5]
  IC50: 3.48 µM
[8]
  Activity: Active

## CN1C(=O)c2c(c3c4ccccc4n(CC(=O)NC(Cc4ccccc4)C(=O)O)c3c3[nH]c4ccccc4c23)C1=O (configuration not stated)
[1]
  IC50: > 10 µM
[2]
  IC50: > 10 µM
[3]
  IC50: > 10 µM
[4]
  IC50: > 10 µM
[5]
  IC50: > 10 µM

## CC(C)CC(NC(=O)Cn1c2ccccc2c2c3c(c4c5ccccc5[nH]c4c21)C(=O)N(C)C3=O)C(=O)N1CCN(C)CC1 (configuration not stated)
[6]
  Activity: Active
[1]
  IC50: 2.23 µM
[7]
  Activity: 14.33%
[2]
  IC50: 1.94 µM
[3]
  IC50: > 10 µM
[4]
  IC50: 1.84 µM
[5]
  IC50: 1.26 µM
[8]
  Activity: Active

## COC(=O)C(Cc1ccccc1)NC(=O)Cn1c2ccccc2c2c3c(c4c5ccccc5[nH]c4c21)C(=O)N(C)C3=O (configuration not stated)
[1]
  IC50: > 10 µM
[2]
  IC50: > 10 µM
[3]
  IC50: > 10 µM
[4]
  IC50: > 10 µM
[5]
  IC50: > 10 µM

## CC(C)C(NC(=O)Cn1c2ccccc2c2c3c(c4c5ccccc5[nH]c4c21)C(=O)N(C)C3=O)C(=O)O (configuration not stated)
[1]
  IC50: > 10 µM
[2]
  IC50: > 10 µM
[3]
  IC50: > 10 µM
[4]
  IC50: > 10 µM
[5]
  IC50: > 10 µM

## COC(=O)CNC(=O)Cn1c2ccccc2c2c3c(c4c5ccccc5[nH]c4c21)C(=O)N(C)C3=O
[1]
  IC50: > 10 µM
[2]
  IC50: 2.23 µM
[3]
  IC50: > 10 µM
[4]
  IC50: 2.13 µM
[5]
  IC50: 2.88 µM

## CN1C(=O)c2c(c3c4ccccc4n([C@@H]4O[C@H](CO)[C@@H](O)[C@H](O)[C@H]4O)c3c3[nH]c4ccccc4c23)C1=O
[1]
  IC50: 6.68 µM
[2]
  IC50: > 10 µM
[3]
  IC50: > 10 µM
[4]
  IC50: > 10 µM
[5]
  IC50: 7.44 µM

## COC(=O)C(C)NC(=O)Cn1c2ccccc2c2c3c(c4c5ccccc5[nH]c4c21)C(=O)N(C)C3=O (configuration not stated)
[1]
  IC50: > 10 µM
[2]
  IC50: > 10 µM
[3]
  IC50: > 10 µM
[4]
  IC50: > 10 µM
[5]
  IC50: > 10 µM

## CCN1CCN(C(=O)C(Cc2ccccc2)NC(=O)Cn2c3ccccc3c3c4c(c5c6ccccc6[nH]c5c32)C(=O)N(C)C4=O)CC1 (configuration not stated)
[6]
  Activity: Active
[1]
  IC50: 1.91 µM
[7]
  Activity: 10.3%
[2]
  IC50: 1.91 µM
[3]
  IC50: 1.09 µM
[4]
  IC50: 1.86 µM
[5]
  IC50: 2.88 µM
[8]
  Activity: Active

## CC(NC(=O)Cn1c2ccccc2c2c3c(c4c5ccccc5[nH]c4c21)C(=O)N(C)C3=O)C(=O)O (configuration not stated)
[1]
  IC50: > 10 µM
[2]
  IC50: > 10 µM
[3]
  IC50: > 10 µM
[4]
  IC50: > 10 µM
[5]
  IC50: > 10 µM
